The values below come from paper PMC2883171 (Organic & biomolecular chemistry, 2008).

Data set [1] concerns the target T1, soybean lipoxygenase-1 (sLO-1) (Glycine max, UniProt P08170).
T1 sequence (P08170 1-839): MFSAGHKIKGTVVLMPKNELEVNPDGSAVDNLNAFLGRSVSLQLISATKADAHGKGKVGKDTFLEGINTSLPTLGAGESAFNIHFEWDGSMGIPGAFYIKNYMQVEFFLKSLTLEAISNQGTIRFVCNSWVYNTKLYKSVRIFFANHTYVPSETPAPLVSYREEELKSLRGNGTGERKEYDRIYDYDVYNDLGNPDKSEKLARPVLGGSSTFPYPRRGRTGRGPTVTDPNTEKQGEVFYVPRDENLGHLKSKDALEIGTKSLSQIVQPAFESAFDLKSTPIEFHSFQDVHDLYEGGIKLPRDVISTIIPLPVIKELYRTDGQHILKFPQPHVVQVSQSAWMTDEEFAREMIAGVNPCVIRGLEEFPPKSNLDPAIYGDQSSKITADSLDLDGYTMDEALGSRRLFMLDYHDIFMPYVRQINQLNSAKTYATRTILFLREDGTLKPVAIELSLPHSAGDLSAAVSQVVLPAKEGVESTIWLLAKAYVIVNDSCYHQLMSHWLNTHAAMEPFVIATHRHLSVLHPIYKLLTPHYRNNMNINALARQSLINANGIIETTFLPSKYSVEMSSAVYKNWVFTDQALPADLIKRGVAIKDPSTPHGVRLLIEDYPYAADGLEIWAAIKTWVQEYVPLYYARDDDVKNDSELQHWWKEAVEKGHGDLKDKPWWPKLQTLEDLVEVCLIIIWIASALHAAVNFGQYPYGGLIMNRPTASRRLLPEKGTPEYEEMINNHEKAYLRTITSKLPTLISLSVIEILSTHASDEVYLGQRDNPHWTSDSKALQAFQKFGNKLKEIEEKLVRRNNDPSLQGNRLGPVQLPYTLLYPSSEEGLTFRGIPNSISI
Briefly: Kinetic inhibition assay of sLO-1. The data set is classed as biochemical.

The target of data set [2] is T2, human reticulocyte 15-lipoxygenase-1 (15-hLO-1) (Homo sapiens, UniProt P16050).
T2 sequence (P16050 1-662): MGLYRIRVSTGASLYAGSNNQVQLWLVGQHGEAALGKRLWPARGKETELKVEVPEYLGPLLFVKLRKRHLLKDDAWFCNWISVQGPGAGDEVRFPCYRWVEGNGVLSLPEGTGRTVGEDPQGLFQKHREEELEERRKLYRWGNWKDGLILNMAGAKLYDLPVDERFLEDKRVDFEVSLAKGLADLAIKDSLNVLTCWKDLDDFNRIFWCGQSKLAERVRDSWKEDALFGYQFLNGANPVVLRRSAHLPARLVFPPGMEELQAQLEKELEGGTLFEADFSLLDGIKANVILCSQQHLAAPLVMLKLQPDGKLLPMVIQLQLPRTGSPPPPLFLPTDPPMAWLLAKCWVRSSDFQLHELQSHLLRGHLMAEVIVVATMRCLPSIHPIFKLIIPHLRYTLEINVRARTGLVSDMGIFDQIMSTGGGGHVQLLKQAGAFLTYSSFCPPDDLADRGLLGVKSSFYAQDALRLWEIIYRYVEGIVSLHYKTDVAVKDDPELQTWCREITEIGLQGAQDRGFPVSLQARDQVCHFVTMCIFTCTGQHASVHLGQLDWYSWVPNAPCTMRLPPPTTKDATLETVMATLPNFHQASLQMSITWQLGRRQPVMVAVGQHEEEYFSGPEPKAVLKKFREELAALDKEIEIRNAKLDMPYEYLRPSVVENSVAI
Briefly: Kinetic inhibition assay of 15-hLO-1. The data set is classed as biochemical. Particulars: for Ki: Kis; for Ki / Kii: noncompetitive.

The target in data set [3] is T3, human platelet 12-lipoxygenase (12-hLO) (Homo sapiens, UniProt P18054).
T3 sequence (P18054 1-663): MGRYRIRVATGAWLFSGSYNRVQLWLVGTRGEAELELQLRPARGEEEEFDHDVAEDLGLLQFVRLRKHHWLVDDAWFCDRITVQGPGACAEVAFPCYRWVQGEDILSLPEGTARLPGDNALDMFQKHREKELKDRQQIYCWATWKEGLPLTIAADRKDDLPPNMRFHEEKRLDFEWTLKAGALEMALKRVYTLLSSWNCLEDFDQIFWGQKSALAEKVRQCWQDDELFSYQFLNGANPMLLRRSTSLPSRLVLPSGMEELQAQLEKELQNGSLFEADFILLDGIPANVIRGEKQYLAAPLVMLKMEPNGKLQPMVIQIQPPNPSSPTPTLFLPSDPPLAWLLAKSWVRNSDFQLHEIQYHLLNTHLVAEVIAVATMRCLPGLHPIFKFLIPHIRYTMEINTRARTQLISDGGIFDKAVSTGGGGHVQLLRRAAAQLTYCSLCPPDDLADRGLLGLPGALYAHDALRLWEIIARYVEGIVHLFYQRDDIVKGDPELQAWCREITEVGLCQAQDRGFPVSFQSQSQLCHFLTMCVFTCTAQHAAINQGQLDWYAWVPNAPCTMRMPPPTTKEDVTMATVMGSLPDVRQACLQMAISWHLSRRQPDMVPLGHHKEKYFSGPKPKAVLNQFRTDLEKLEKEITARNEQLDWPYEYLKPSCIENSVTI
Put plainly: Kinetic inhibition assay of 12-hLO. The data set is classed as biochemical.

For a further data set, the target named is T4, 15-hLO-1 (Homo sapiens, UniProt P16050).
T4 sequence (P16050 1-662): T2 sequence (P16050 1-662)
Put plainly: HPLC analysis of product distribution, 15-hLO-1. The data set is classed as biochemical. To be noted: AA 15 µM, inhibitor at 5 × Ki, HEPES pH 7.5; error in parentheses. The essentials:
(§1)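 Reaction was followed at 235 nm and products isolated after 15 min. Products were resolved by isocratic reverse-phase HPLC (55% A/45% B) against authentic HETE standards, with 8- and 12-HETE coeluting.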

The next data set deals with T5, 12-hLO (Homo sapiens, UniProt P18054).
T5 sequence (P18054 1-663): T3 sequence (P18054 1-663)
Put plainly: HPLC analysis of product distribution, 12-hLO. The data set is classed as biochemical. To be noted: AA 15 µM, inhibitor at 5 × Ki, HEPES pH 7.5; error in parentheses. The essentials: as §1

The target of data set [4] is T6, sLO-1 (Glycine max, UniProt P08170).
T6 sequence (P08170 1-839): T1 sequence (P08170 1-839)
Briefly: HPLC analysis of product regioselectivity, sLO-1. The data set is classed as biochemical, soybean. To be noted: exclusive product 13-HPODE, no 9-HPODE, with and without inhibitor.

The target of data set [5] is T6, sLO-1. Briefly: Incubation of thiaLAs with sLO-1 as possible substrates. Particulars: over the course of one hour. The data set is classed as biochemical, soybean.
In data set [6] the target is T6, sLO-1. Briefly: Consumption of the inhibitor under turnover conditions with 13-HPODE. The data set is classed as biochemical, soybean. To be noted: enzyme, AA and 13-HPODE, 1 hour, HPLC.
Substrate in data set [7]: CCCCC/C=C\C/C=C\C/C=C\C/C=C\CCCC(=O)O
Put plainly: Kinetic inhibition assay of sLO-1. The data set is classed as biochemical, soybean.

[8] abbreviates: Ki (competitive inhibition), substrate linoleic acid, pH 10.0.
Setting [9] is: substrate linoleic acid, pH 10.0.
Setting [10] is: substrate LA, pH 7.5, 13-HPODE activator.

Several values for one entry are separate records, joined by “and”; a condition that tells them apart may be missing. Equal entries are not always repeated.

Consider `CCCCC/C=C\S/C=C\CCCCCCCC(=O)O` [Compound 11-thiaLA, 11-Thialinoleic acid], for which the Ki (in general, the dissociation constant of the complex between target and ligand, obtained from inhibition or displacement) in data set [1] (setting [8]) is 22 µM; in [1] (Kis, substrate arachidonic acid, pH 7.5, 13-HPODE activator, noncompetitive) it was 45.6 ± 11.1 µM; in data set [1] (Kis, substrate arachidonic acid, pH 10.0, 13-HPODE activator, noncompetitive) it was 48.5 µM and 48 µM; in data set [2] (substrate AA, 13-HPODE activator), 11.4 µM; in [2] (setting [10]) it was 20.1 µM; in data set [3], 2.5 µM. For the same molecule, the “Mode of inhibition in the presence of activator” value is recorded as “competitive inhibition” in data set [1] (oxidation of LA, 13-HPODE present) and “competitive inhibition” in data set [3] (oxidation of AA, 13-HPODE (16 µM) present). The Mode of inhibition entry in data set [1] (substrate AA, pH 10.0 and pH 7.5, 13-HPODE activator) is “noncompetitive inhibition”; in data set [1] (setting [9]), “competitive inhibition”; in data set [2] (AA as substrate), “noncompetitive inhibitor”; in data set [2] (with respect to LA), “noncompetitive inhibitor”; in data set [3] (AA as substrate), “competitive inhibitor”. Also, the Kii in data set [1] (substrate arachidonic acid, pH 7.5, 13-HPODE activator, noncompetitive) is on record as 38.2 ± 5.4 µM; in data set [1] (substrate arachidonic acid, pH 10.0, 13-HPODE activator, noncompetitive), 36.0 ± 4.0 µM; in [2] (substrate AA, 13-HPODE activator, listed as 11-ThiaLA), 18.1 ± 2.0 µM; in data set [2] (substrate AA, 13-HPODE activator, listed as 11-Thialinoleic acid), 18.1 µM; in [2] (setting [10]), 20.0 ± 1.4 µM. Further, in [3] (compared with Ki for oxidation of LA by sLO-1), the “Ki for 12-hLO smaller than for sLO-1 (LA)” value is listed as “approximately 10 fold”. For the same molecule, the figures for the “8-/12-HETE (%)” value on 15-hLO-1 and at 12-hLO were 16 (3) % and 93 (1) %, respectively. In addition, the “11-HETE (%)” value was 5 (1) % on 15-hLO-1 and 2 (1) % on 12-hLO. Further, the figures for the “15-HETE (%)” value at 15-hLO-1 and at 12-hLO were 79 (3) % and 5 (1) %, respectively. Also, the “Effect on product regioselectivity of sLO-1” value at sLO-1 [4] is listed as “did not affect the product regioselectivity”. In addition, the “Activity as substrate on incubation with sLO-1” value on sLO-1 [5] is “did not result in any appreciable activity”. Also, the “Conversion of the inhibitor under turnover conditions” value at sLO-1 [6] was “no discernable conversion”.

For `CCCCS/C=C\C/C=C\CCCCCCCC(=O)O` [Compound 14-thiaLA, 14-Thialinoleic acid], in [1] (setting [8]), the Ki came out at 35 µM. For the same molecule, in data set [1] (setting [9]), the Mode of inhibition entry is given as “competitive inhibition”. Further, the “Substrate or inhibitor behaviour with 12-hLO” value in data set [3] (AA as substrate) is “neither a substrate nor an inhibitor”. Also, the “Activity as substrate on incubation with sLO-1” value at sLO-1 [5] is given as “did not result in any appreciable activity”. In addition, the “Conversion of the inhibitor under turnover conditions” value on sLO-1 [6] is “oxidized to a small extent”.

For `CCCCC/C=C\C/C=C\CCCCCCCC(=O)O` [LA, linoleic acid, reference compound], the Km (usually the substrate concentration at which the rate is half of its maximum) in [1] (read-out: Km for linoleic acid with sLO-1, pH 10.0) came out at 28 ± 5 µM; in [2] (read-out: Km with 15-hLO-1, substrate itself, 13-HPODE activator) it was 6.2 ± 0.9 µM.

B1: soybean lipoxygenase-1 (sLO-1) (Glycine max) (protein)
chain: T1 sequence (P08170 1-839)
In the case of B1, the Km is recorded as 31.7 ± 3.5 µM in [7] (other: pH 7.5, 13-HPODE activator, pH 7.5) and 15.1 ± 1.5 µM in [7] (other: pH 10.0, 13-HPODE activator, pH 10.0).
